The source of these data is ChEMBL document CHEMBL1141807, “New phenolic and quinone-methide triterpenes from Maytenus amazonica” (J Nat Prod, 1999).

For orientation: IC50 means the point on the concentration scale where inhibition reaches its midpoint.

Assay [1] is described as follows: Cytotoxicity against human SK MEL28 ATCC HTB-72 cells. In kind it is functional, cell-based. The conditions noted are these: SK-MEL-28. The method in brief:
(§1)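 Lines maintained in log-phase growth in EMEM/neaa with 5% fetal calf serum, 10-2 M sodium bicarbonate, 0.1 g/L penicillin G and 0.1 g/L streptomycin sulfate. P-388 grown as suspension culture; A-549, HT-29 and MEL-28 as monolayers. Compounds dissolved in DMSO–MeOH (1:9). Read-out IC50 in µg/mL.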

Assay [2] addresses Aldo-keto reductase family 1 member B1 (Homo sapiens, UniProt P15121). In words: Inhibition of human recombinant aldose reductase. The method in brief:
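Recombinant human aldose reductase, purified by a published method. In vitro inhibition measured by a modified version of that method. Values given as IC50 in µg/mL.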

The subject of a further assay is A549. In words: Cytotoxicity against human A549 ATCC CCl-185 cells. In kind it is functional, cell-based. In outline: as §1
In a further assay the test system is HT-29. Briefly: Cytotoxicity against human HT-29 ATCC HTB-38 cells. In kind it is functional, cell-based. The method in brief:
as §1

For another assay, the system named is P388. Briefly: Cytotoxicity against mouse P388 ATCC CCL-46 cells. In kind it is functional, cell-based. The method in brief: as §1

Each structure is given as a SMILES string. Values after ≈ are worked out from the molar mass of the structure shown.

As to `CC1=C(O)C(=O)C=C2C1=CC(=O)[C@@H]1[C@@]2(C)CC[C@@]2(C)[C@@H]3C[C@@H](C)C(=O)C[C@]3(C)CC[C@]12C` [AMAZOQUINONE], the IC50 in assay [1] was 5 µg/mL (≈ 11.5 µM); in assay [2], 57.3 µM; in the assay with A549, 5 µg/mL (≈ 11.5 µM); in the assay with HT-29 it was 5 µg/mL (≈ 11.5 µM); with P388 it was 2.5 µg/mL (≈ 5.73 µM).

Take `Cc1c(O)c(O)cc2c1C(=O)C[C@@H]1[C@@]2(C)CC[C@@]2(C)[C@@H]3C[C@@H](C)C(=O)C[C@]3(C)CC[C@]12C`: the IC50 is 10 µg/mL (≈ 22.8 µM) in assay [1]; 57 µM in assay [2]; 5 µg/mL (≈ 11.4 µM) in the assay on A549; 10 µg/mL (≈ 22.8 µM) in the assay on HT-29; 5 µg/mL (≈ 11.4 µM) with P388.

Take `CC1=C(O)C(=O)C=C2C1=C[C@H](O)[C@@H]1[C@@]2(C)CC[C@@]2(C)[C@@H]3C[C@@H](C)C(=O)C[C@]3(C)CC[C@]12C`: the IC50 was 5 µg/mL (≈ 11.4 µM) in assay [1]; 57 µM in assay [2]; 5 µg/mL (≈ 11.4 µM) in the assay with A549; 5 µg/mL (≈ 11.4 µM) in the assay with HT-29; 5 µg/mL (≈ 11.4 µM) in the assay on P388.

On to `C[C@@H]1C[C@@H]2[C@@](C)(CC[C@@]3(C)[C@@]2(C)CC=C2c4cc(O)c(O)c(C=O)c4C=C[C@]23C)CC1=O`, for which the IC50 in assay [1] is 10 µg/mL (≈ 23 µM); in assay [2], 57.5 µM; in the assay with A549 it was 10 µg/mL (≈ 23 µM); with HT-29 it was 10 µg/mL (≈ 23 µM); with P388, 10 µg/mL (≈ 23 µM).
